According to ChEMBL document CHEMBL3632499, “Synthesis and Antiproliferative Activity Evaluation of the Disulfide-Containing Cyclic Peptide Thiochondrilline C and Derivatives” (J Nat Prod, 2015):

What was measured:
[1] = Antiproliferative activity against human Hs 578T cells; format: functional
Procedure, shortened: (§1)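 Profiled in the National Cancer Institute 60 cancer cell line screen. Reported GI50 is the concentration giving 50% growth inhibition, TGI the concentration giving total growth inhibition, and LC50 the concentration giving 50% net cell killing. Values are averages ± SEM from two independent determinations.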

[2] = test system: SK-MEL-5; assay: Antiproliferative activity against human SK-MEL-5 cells; format: functional; procedure, shortened: as §1
[3] = Apparent permeability of the compound from apical to basolateral side in human Caco2 cells; format: ADME, cell-based; details: Caco-2
[4] = test system: T47D; assay: Antiproliferative activity against human T47D cells; format: functional
Procedure, shortened: (§2)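 Run in the National Cancer Institute 60 cancer cell line panel. Read-outs: GI50, the concentration causing 50% growth inhibition; TGI, the concentration causing total growth inhibition; LC50, the concentration causing 50% net cell killing. Values are averages ± SEM from two independent determinations.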

[5] = test system: MCF7; assay: Antiproliferative activity against human MCF7 cells; format: functional; procedure, shortened: as §1
[6] = test system: SK-MEL-2; assay: Antiproliferative activity against human SK-MEL-2 cells; format: functional; procedure, shortened: as §1
[7] = test system: 786-0; assay: Antiproliferative activity against human 786-0 cells; format: functional; procedure, shortened: as §1
[8] = test system: SK-OV-3; assay: Antiproliferative activity against human SKOV3 cells; format: functional; procedure, shortened: as §1
[9] = test system: SNB-75; assay: Antiproliferative activity against human SNB75 cells; format: functional; procedure, shortened: as §2
[10] = test system: IGROV-1; assay: Antiproliferative activity against human IGROV1 cells; format: functional; procedure, shortened: as §1
[11] = test system: NCI-H522; assay: Antiproliferative activity against human NCI-H522 cells; format: functional; procedure, shortened: as §1
[12] = Antiproliferative activity against human EKVX cells; format: functional; procedure, shortened: as §1
[13] = test system: A498; assay: Antiproliferative activity against human A498 cells; format: functional; procedure, shortened: as §1
[14] = test system: OVCAR-4; assay: Antiproliferative activity against human OVCAR4 cells; format: functional; procedure, shortened: as §1
[15] = Apparent permeability of the compound from basolateral to apical side in human Caco2 cells; format: ADME, cell-based; details: Caco-2
[16] = test system: A549; assay: Antiproliferative activity against human A549/ATCC cells; format: functional; procedure, shortened: as §1
[17] = test system: UACC-62; assay: Antiproliferative activity against human UACC62 cells; format: functional; procedure, shortened: as §2
[18] = test system: TK-10; assay: Antiproliferative activity against human TK10 cells; format: functional; procedure, shortened: as §2
[19] = test system: HT-29; assay: Antiproliferative activity against human HT-29 cells; format: functional; procedure, shortened: as §1
[20] = test system: K562; assay: Antiproliferative activity against human K562 cells; format: functional; procedure, shortened: as §1
[21] = test system: NCI-H23; assay: Antiproliferative activity against human NCI-H23 cells; format: functional; procedure, shortened: as §1
[22] = test system: SN12C; assay: Antiproliferative activity against human SN12C cells; format: functional; procedure, shortened: as §1
[23] = test system: NCI-H226; assay: Antiproliferative activity against human NCI-H226 cells; format: functional; procedure, shortened: as §1
[24] = test system: SF-268; assay: Antiproliferative activity against human SF268 cells; format: functional; procedure, shortened: as §1
[25] = Antiproliferative activity against human MOLT4 cells; format: functional; procedure, shortened: as §1
[26] = Antiproliferative activity against human HCC2998 cells; format: functional; procedure, shortened: as §1
[27] = Antiproliferative activity against human SF539 cells; format: functional; procedure, shortened: as §1
[28] = test system: KM12; assay: Antiproliferative activity against human KM12 cells; format: functional; procedure, shortened: as §1
[29] = Half life in mouse plasma; format: ADME, cell-free
[30] = test system: NCI-H460; assay: Antiproliferative activity against human NCI-H460 cells; format: functional; procedure, shortened: as §1
[31] = test system: OVCAR-8; assay: Antiproliferative activity against human OVCAR8 cells; format: functional; procedure, shortened: as §1
[32] = Antiproliferative activity against human RXF393 cells; format: functional; procedure, shortened: as §1
[33] = Antiproliferative activity against human NCI-ADR-RES cells; format: functional; procedure, shortened: as §1
[34] = read-out: LC50 (the source's name)

C[C@H](NC(=O)[C@@H]1CSSC[C@@H](NC(=O)c2nc3ccccc3cc2O)C(=O)NCC(=O)N1C)c1ccccc1
GI50 [1]: 11.3 µM
TGI [1]: 34.5 µM
CC50 [1, 34]: > 50 µM
GI50 [2]: 0.6 µM
TGI [2]: 3.8 µM
CC50 [2, 34]: 15.6 µM
Papp A→B [3]: 0.011 ×10⁻⁶ cm/s
GI50 [4]: 1.1 µM
TGI [4]: 3.8 µM
CC50 [4, 34]: 24.8 µM
GI50 [5]: 0.9 µM
TGI [5]: 2.6 µM
CC50 [5, 34]: 16.1 µM
GI50 [6]: 2.6 µM
TGI [6]: 10.1 µM
CC50 [6, 34]: 27.1 µM
GI50 [7]: 2.5 µM
TGI [7]: 9.8 µM
CC50 [7, 34]: 33.5 µM
GI50 [8]: 5.8 µM
TGI [8]: 21.3 µM
CC50 [8, 34]: > 50 µM
GI50 [9]: 7.7 µM
TGI [9]: > 50 µM
CC50 [9, 34]: > 50 µM
GI50 [10]: 4 µM
TGI [10]: 12.9 µM
CC50 [10, 34]: 37.6 µM
GI50 [11]: 3.6 µM
TGI [11]: 10.5 µM
CC50 [11, 34]: 29.1 µM
GI50 [12]: 3.8 µM
TGI [12]: 11.8 µM
CC50 [12, 34]: 31.4 µM
GI50 [13]: 15 µM
TGI [13]: 33.5 µM
CC50 [13, 34]: > 50 µM
GI50 [14]: 8 µM
TGI [14]: 18.4 µM
CC50 [14, 34]: 42.4 µM
Papp B→A [15]: 0.062 ×10⁻⁶ cm/s
GI50 [16]: 7.1 µM
TGI [16]: 15.7 µM
CC50 [16, 34]: 35.3 µM
GI50 [17]: 5.7 µM
TGI [17]: 13.3 µM
CC50 [17, 34]: 30.2 µM
GI50 [18]: 8.1 µM
TGI [18]: 15.4 µM
CC50 [18, 34]: 29.7 µM
GI50 [19]: 1.2 µM
TGI [19]: 3.9 µM
CC50 [19, 34]: 12.4 µM
GI50 [20]: 0.7 µM
TGI [20]: 3.1 µM
CC50 [20, 34]: > 50 µM
GI50 [21]: 5.2 µM
TGI [21]: 12.6 µM
CC50 [21, 34]: 29.7 µM
GI50 [22]: 5.6 µM
TGI [22]: 14.1 µM
CC50 [22, 34]: 35.4 µM
GI50 [23]: 8.9 µM
TGI [23]: 17.4 µM
CC50 [23, 34]: 34.2 µM
GI50 [24]: 0.4 µM
TGI [24]: 11.1 µM
CC50 [24, 34]: 35.6 µM
GI50 ([25]; MOLT-4): 0.9 µM
TGI ([25]; MOLT-4): 3.3 µM
CC50 ([25]; MOLT-4, read-out: LC50 (the source's name)): > 50 µM
GI50 ([26]; HCC 2998): 7.9 µM
TGI ([26]; HCC 2998): 17.9 µM
CC50 ([26]; HCC 2998, read-out: LC50 (the source's name)): > 50 µM
GI50 ([27]; SF-539): 2 µM
TGI ([27]; SF-539): 9.4 µM
CC50 ([27]; SF-539, read-out: LC50 (the source's name)): 27.3 µM
GI50 [28]: 0.6 µM
TGI [28]: 8.6 µM
CC50 [28, 34]: 28.3 µM
half-life [29]: 4.9 h
GI50 [30]: 1.3 µM
TGI [30]: 8 µM
CC50 [30, 34]: 30.5 µM
GI50 [31]: 5.2 µM
TGI [31]: 17.8 µM
CC50 [31, 34]: > 50 µM
GI50 ([32]; RXF 393): 1.3 µM
TGI ([32]; RXF 393): 3.1 µM
CC50 ([32]; RXF 393, read-out: LC50 (the source's name)): 13 µM
GI50 [33]: 11 µM
TGI [33]: > 50 µM
CC50 [33, 34]: > 50 µM
